In brackets after ≈: the same amount, converted by molar mass.
Legend:
[1] = tested on: DU-145; assay: Cytotoxicity against human DU145 cells after 96 hrs by trypan blue exclusion assay; type: functional, cell-based; details: for IC50: DU-145, 96 h
How it was run: (§1)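 Cells were grown in DMEM or RPMI with 10% FBS and plated at 2.5×10⁴ cells/well in 12-well dishes. Compounds were added 24 h later at various concentrations. After 96 h, viable cells were counted by trypan blue exclusion from duplicate wells. Results are the mean of two independent experiments.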

[2] = tested on: K562; assay: Cytotoxicity against human K562 cells after 96 hrs by trypan blue exclusion assay; type: functional, cell-based; details: for IC50: K562, 96 h; how it was run: as §1
[3] = Solubility of the compound in water; type: physicochemical

Row | solubility [3] [µg/mL] | Compound | Activity [1] | IC50 [1] [µM] | Activity [2] | IC50 [2] [µM]
1 |  | COC(=O)CNc1cc(NS(=O)(=O)/C=C/c2c(OC)cc(OC)cc2OC)ccc1OC | Dose-dependent effect | 0.35 | Dose-dependent effect | 0.35
2 |  | COc1ccc(/C=C/S(=O)(=O)Nc2ccc(OC)cc2)cc1 | Dose-dependent effect | 5 | Dose-dependent effect | 5
3 |  | COc1cc(OC)c(/C=C/S(=O)(=O)Nc2ccc(OC)c(OC(=O)C(C)(C)C3=C(C)C(=O)C=C(C)C3=O)c2)c(OC)c1 | Dose-dependent effect | 0.009 | Dose-dependent effect | 0.008
4 |  | COC(=O)C(C)Nc1cc(NS(=O)(=O)/C=C/c2c(OC)cc(OC)cc2OC)ccc1OC (stereo not given) | Dose-dependent effect | 0.1 | Dose-dependent effect | 0.3
5 | 10000 (≈ 16.5 mM) | COc1cc(OC)c(/C=C/S(=O)(=O)Nc2ccc(OC)c(NC(C(=O)O)c3ccc(Br)cc3)c2)c(OC)c1 (stereo not given) | Dose-dependent effect | 0.25 | Dose-dependent effect | 0.075
6 |  | COc1cc(OC)c(/C=C/S(=O)(=O)Nc2ccc(OC)c(OP(=O)(O)O)c2)c(OC)c1 | Dose-dependent effect | 0.04 | Dose-dependent effect | 0.0075
7 |  | COc1cc(OC)c(/C=C/S(=O)(=O)Nc2ccc(OC)c([N+](=O)[O-])c2)c(OC)c1 | Dose-dependent effect | 2.5 | Dose-dependent effect | 1
8 |  | COc1ccc(NS(=O)(=O)/C=C/c2c(F)c(F)c(F)c(F)c2F)cc1[N+](=O)[O-] | Dose-dependent effect | 100 | Dose-dependent effect | 100
9 | 10000 (≈ 18.9 mM) | COc1cc(OC)c(/C=C/S(=O)(=O)Nc2ccc(OC)c(NC(C(=O)O)c3ccccc3)c2)c(OC)c1 (stereo not given) | Dose-dependent effect | 0.075 | Dose-dependent effect | 0.3
10 |  | COc1ccc(NS(=O)(=O)/C=C/c2c(F)c(F)c(F)c(F)c2F)cc1N | Dose-dependent effect | 75 | Dose-dependent effect | 75
11 |  | COC(=O)C(Nc1cc(NS(=O)(=O)/C=C/c2c(OC)cc(OC)cc2OC)ccc1OC)c1ccc(F)cc1 (stereo not given) | Dose-dependent effect | 2.5 | Dose-dependent effect | 2.5
12 |  | O=S(=O)(/C=C/c1ccc(Br)cc1)Nc1ccc(F)cc1 | Dose-dependent effect | 10 | Dose-dependent effect | 10
13 | 10000 (≈ 17.8 mM) | COc1cc(OC)c(/C=C/S(=O)(=O)Nc2ccc(OC)c(NC(C(=O)O)c3ccc(Cl)cc3)c2)c(OC)c1 (stereo not given) | Dose-dependent effect | 0.075 | Dose-dependent effect | 0.015
14 |  | O=S(=O)(/C=C/c1c(F)c(F)c(F)c(F)c1F)Nc1c(F)c(F)c(F)c(F)c1F | Dose-dependent effect | 35 | Dose-dependent effect | 35
15 |  | COC(=O)C(C)(C)Nc1cc(NS(=O)(=O)/C=C/c2c(OC)cc(OC)cc2OC)ccc1OC | Dose-dependent effect | 0.2 | Dose-dependent effect | 0.3
16 |  | COc1ccc(/C=C/S(=O)(=O)Nc2c(F)c(F)c(F)c(F)c2F)cc1[N+](=O)[O-] | Dose-dependent effect | 100 | Dose-dependent effect | 75
17 |  | COc1ccc(/C=C/S(=O)(=O)Nc2c(OC)cc(OC)cc2OC)cc1 | Dose-dependent effect | 7.5 | Dose-dependent effect | 2.5
18 |  | COc1ccc(NS(=O)(=O)/C=C/c2cc(OC)c(OC)c(OC)c2)cc1[N+](=O)[O-] | Dose-dependent effect | 75 | Dose-dependent effect | 75
19 |  | COc1cc(OC)c(/C=C/S(=O)(=O)Nc2ccc(F)c([N+](=O)[O-])c2)c(OC)c1 | Dose-dependent effect | 100 | Dose-dependent effect | 75
20 |  | COc1ccc(NS(=O)(=O)/C=C/c2c(OC)cc(OCCCC(=O)O)cc2OC)cc1[N+](=O)[O-] | Dose-dependent effect | 100 | Dose-dependent effect | 100
21 |  | COc1ccc(/C=C/S(=O)(=O)Nc2c(F)c(F)c(F)c(F)c2F)cc1N | Dose-dependent effect | 35 | Dose-dependent effect | 35
22 |  | COc1ccc(/C=C/S(=O)(=O)Nc2ccc(OC)c(F)c2)cc1 | Dose-dependent effect | 5 | Dose-dependent effect | 1
23 |  | COc1ccc(NS(=O)(=O)/C=C/c2c(F)c(F)c(F)c(F)c2F)cc1F | Dose-dependent effect | 10 | Dose-dependent effect | 10

Row | solubility [3] [µg/mL] | Compound | Activity [1] | IC50 [1] [µM] | Activity [2] | IC50 [2] [µM]
24 | 10000 (≈ 21.4 mM) | COc1cc(OC)c(/C=C/S(=O)(=O)Nc2ccc(OC)c(NC(C)C(=O)O)c2)c(OC)c1 (stereo not given) | Dose-dependent effect | 0.04 | Dose-dependent effect | 0.008
25 |  | COc1ccc(NS(=O)(=O)/C=C/c2c(OC)cc(OCCCC(=O)O)cc2OC)cc1N | Dose-dependent effect | 10 | Dose-dependent effect | 10
26 |  | COC(=O)C(Nc1cc(NS(=O)(=O)/C=C/c2c(OC)cc(OC)cc2OC)ccc1OC)c1ccc(Cl)cc1 (stereo not given) | Dose-dependent effect | 5 | Dose-dependent effect | 2.5
27 |  | O=S(=O)(/C=C/c1ccccc1)Nc1ccccc1 | Dose-dependent effect | 10 | Dose-dependent effect | 10
28 |  | COc1ccc(/C=C/S(=O)(=O)Nc2ccc(F)cc2)cc1 | Dose-dependent effect | 10 | Dose-dependent effect | 10
29 |  | COc1ccc(NS(=O)(=O)/C=C/c2cc(OC)c(OC)c(OC)c2)cc1 | Dose-dependent effect | 35 | Dose-dependent effect | 35
30 |  | COc1ccc(NS(=O)(=O)/C=C/c2cc(OC)c(OC)c(OC)c2)cc1N | Dose-dependent effect | 35 | Dose-dependent effect | 15
31 |  | COc1ccc(NS(=O)(=O)/C=C/c2c(OC)cc(O)cc2OC)cc1 | Dose-dependent effect | 10 | Dose-dependent effect | 10
32 | 10000 (≈ 18.3 mM) | COc1cc(OC)c(/C=C/S(=O)(=O)Nc2ccc(OC)c(NC(C(=O)O)c3ccc(F)cc3)c2)c(OC)c1 (stereo not given) | Dose-dependent effect | 0.075 | Dose-dependent effect | 0.02
33 |  | COc1ccc(NS(=O)(=O)/C=C/c2c(OC)cccc2OC)cc1 | Dose-dependent effect | 0.375 | Dose-dependent effect | 5
34 |  | COc1ccc(NS(=O)(=O)/C=C/c2ccccc2OC)cc1 | Dose-dependent effect | 5 | Dose-dependent effect | 5
35 |  | COC(=O)C(Nc1cc(NS(=O)(=O)/C=C/c2c(OC)cc(OC)cc2OC)ccc1OC)c1ccccc1 (stereo not given) | Dose-dependent effect | 2.5 | Dose-dependent effect | 2.5
36 |  | COc1ccc(NS(=O)(=O)/C=C/c2c(F)c(F)c(F)c(F)c2F)cc1 | Dose-dependent effect | 10 | Dose-dependent effect | 5
37 |  | COc1ccc(NS(=O)(=O)/C=C/c2c(F)cc(F)cc2F)cc1 | Dose-dependent effect | 75 | Dose-dependent effect | 15
38 |  | COc1cc(OC)c(/C=C/S(=O)(=O)Nc2cc([N+](=O)[O-])c(OC)c([N+](=O)[O-])c2)c(OC)c1 | Dose-dependent effect | 10 | Dose-dependent effect | 10
39 |  | COc1cc(OC)c(/C=C/S(=O)(=O)Nc2ccc(F)c(N)c2)c(OC)c1 | Dose-dependent effect | 10 | Dose-dependent effect | 5
40 |  | COc1cc(OC)c(/C=C/S(=O)(=O)Nc2cc(N)c(OC)c(N)c2)c(OC)c1 | Dose-dependent effect | 2.5 | Dose-dependent effect | 7.5
41 |  | COc1cc(OC)c(/C=C/S(=O)(=O)Nc2ccc(OC)c(F)c2)c(OC)c1 | Dose-dependent effect | 0.2 | Dose-dependent effect | 0.075
42 |  | COc1ccc(NS(=O)(=O)/C=C/c2c(OC)cc(OCCCC(=O)O)cc2OC)cc1O | Dose-dependent effect | 10 | Dose-dependent effect | 10
43 |  | COC(=O)C(Nc1cc(NS(=O)(=O)/C=C/c2c(OC)cc(OC)cc2OC)ccc1OC)c1ccc(Br)cc1 (stereo not given) | Dose-dependent effect | 7.5 | Dose-dependent effect | 1
44 |  | COc1ccc(NS(=O)(=O)/C=C/c2ccc(OC)cc2OC)cc1 | Dose-dependent effect | 15 | Dose-dependent effect | 15
45 |  | O=S(=O)(/C=C/c1ccccc1)Nc1ccc(Cl)cc1 | Dose-dependent effect | 20 | Dose-dependent effect | 20
